Measurements from ChEMBL document CHEMBL1138269, “Antimicrobial lexitropsins containing amide, amidine, and alkene linking groups” (J Med Chem, 2007).
In brackets after ≈: the same amount, converted by molar mass.

Columns and labels:
Assay type in all cases: functional
[1] = system: Staphylococcus aureus; test: Antibacterial activity against methicillin-resistant Staphylococcus aureus clinical isolate 3
Method in brief: (§1)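 Broth microdilution MIC against clinical S. aureus isolates (incl. MRSA), run per NCCLS guidelines in 96-well plates. Test sample dissolved in sterile water to a 200 µg mL-1 working concentration, then doubling dilutions in Mueller-Hinton broth. Incubated at 37 °C, growth read visually plus resazurin indicator. MIC reported in µg/mL.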

[2] = system: Staphylococcus aureus; test: Antibacterial activity against methicillin-resistant Staphylococcus aureus clinical isolate 1; method in brief: as §1
[3] = system: Candida albicans; test: Antifungal activity against Candida albicans NCPF 3179; details: Candida albicans; read-out: MIC
Method in brief: (§2)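 Antifungal microdilution in Sabouraud broth. Test sample at 200 µg mL-1 working solution in sterile water was serially doubled down successive rows. Incubation was at 25 °C, followed by visual growth check and addition of resazurin indicator. Read-out is MIC in µg mL-1.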

[4] = system: Enterococcus faecalis; test: Antibacterial activity against Streptococcus faecalis NCTC 775
Method in brief: (§3)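 Broth microdilution in Mueller-Hinton broth. Samples were dissolved in sterile water to 200 µg mL-1 as the working solution and doubling dilutions were made across rows. Plates were incubated at 37 °C and inspected visually, with resazurin added as growth indicator. MIC reported in µg mL-1.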

[5] = system: Staphylococcus aureus; test: Antibacterial activity against methicillin-resistant Staphylococcus aureus clinical isolate 4; method in brief: as §1
[6] = system: Mycolicibacterium fortuitum; test: Antibacterial activity against Mycobacterium fortuitum NCTC 10394; method in brief: as §3
[7] = system: Staphylococcus aureus; test: Antibacterial activity against methicillin-sensitive Staphylococcus aureus NCTC 6571; method in brief: as §3
[8] = system: Staphylococcus aureus; test: Antibacterial activity against methicillin-resistant Staphylococcus aureus clinical isolate 2; method in brief: as §1
[9] = system: Aspergillus niger; test: Antifungal activity against Aspergillus niger IMI 149007; method in brief: as §2
[10] = system: Staphylococcus aureus; test: Antibacterial activity against methicillin-resistant Staphylococcus aureus clinical isolate 5; method in brief: as §1
[11] = Enterococcus faecalis, NCTC 775, read-out: MIC
[12] = Staphylococcus aureus, NCTC 6571, read-out: MIC

| Compound | MIC [1] | MIC [2] | MIC [3] | MIC [4, 11] | MIC [5] | MIC [6] | MIC [7, 12] | MIC [8] | MIC [9] | MIC [10] | MIC [4] | MIC [7] |
| --- | --- | --- | --- | --- | --- | --- | --- | --- | --- | --- | --- | --- |
| COc1cccc(C(=O)Nc2cc(C(=O)Nc3cc(C(=O)Nc4nc(C(=O)NCCCN(C)C)c(C(C)C)s4)n(C)c3)n(C)c2)c1 | 32 µg/mL (≈ 49.3 µM) | 16 µg/mL (≈ 24.7 µM) | > 50 µg/mL | 25 µg/mL (≈ 38.5 µM) | 32 µg/mL (≈ 49.3 µM) | > 50 µg/mL | 25 µg/mL (≈ 38.5 µM) | 32 µg/mL (≈ 49.3 µM) | > 50 µg/mL | 32 µg/mL (≈ 49.3 µM) |  |  |
| CC(C)c1sc(NC(=O)c2cc(NC(=O)c3cc(NC(=O)c4ccc5c(c4)OCO5)cn3C)cn2C)nc1C(=O)NCCCN(C)C | 64 µg/mL (≈ 96.6 µM) | 8 µg/mL (≈ 12.1 µM) | > 50 µg/mL | 25 µg/mL (≈ 37.7 µM) | 64 µg/mL (≈ 96.6 µM) | > 50 µg/mL | 13 µg/mL (≈ 19.6 µM) | 64 µg/mL (≈ 96.6 µM) | > 50 µg/mL | 64 µg/mL (≈ 96.6 µM) |  |  |
| COc1cccc(/C=C/c2cccc(C(=O)Nc3cc(C(=O)Nc4nc(C(=O)NCCCN(C)C)c(CCC(C)C)s4)n(C)c3)c2)c1 | 32 µg/mL (≈ 48.7 µM) | 32 µg/mL (≈ 48.7 µM) | > 50 µg/mL | > 50 µg/mL | 32 µg/mL (≈ 48.7 µM) | > 50 µg/mL | > 50 µg/mL | 32 µg/mL (≈ 48.7 µM) | > 50 µg/mL | 32 µg/mL (≈ 48.7 µM) |  |  |
| CC(C)CCn1cc(NC(=O)c2cc(NC(=O)c3cccc(Cl)c3)cn2C)cc1C(=O)Nc1cc(C(=O)NCCCN(C)C)n(C)c1 | 16 µg/mL (≈ 24.1 µM) | 16 µg/mL (≈ 24.1 µM) | > 50 µg/mL | 6 µg/mL (≈ 9.05 µM) | 16 µg/mL (≈ 24.1 µM) | > 50 µg/mL | 13 µg/mL (≈ 19.6 µM) | 16 µg/mL (≈ 24.1 µM) | > 50 µg/mL | 16 µg/mL (≈ 24.1 µM) |  |  |
| COc1cccc(/C=C/c2cc(C(=O)Nc3cc(C(=O)Nc4cc(C(=O)NCCCN(C)C)n(C)c4)n(C)c3)n(C)c2)c1 | 32 µg/mL (≈ 54.6 µM) | 32 µg/mL (≈ 54.6 µM) | 50 µg/mL (≈ 85.4 µM) | 25 µg/mL (≈ 42.7 µM) | 32 µg/mL (≈ 54.6 µM) | > 50 µg/mL | > 50 µg/mL | 32 µg/mL (≈ 54.6 µM) | > 50 µg/mL | 32 µg/mL (≈ 54.6 µM) |  |  |
| Cn1cc(NC(=O)c2cc(NC(=O)c3ccc(/C=C/c4cccnc4)cc3)cn2C)cc1C(=O)NCCN1CCOCC1 | 4 µg/mL (≈ 6.88 µM) | 2 µg/mL (≈ 3.44 µM) | > 50 µg/mL | 35 µg/mL (≈ 60.2 µM) | 8 µg/mL (≈ 13.8 µM) | > 50 µg/mL | 35 µg/mL (≈ 60.2 µM) | 8 µg/mL (≈ 13.8 µM) | > 50 µg/mL | 1 µg/mL (≈ 1.72 µM) |  |  |
| Cn1cc(NC(=O)c2cc(NC(=O)c3ccc(/C=C/c4nc5ccccc5o4)cc3)cn2C)cc1C(=O)NCCN1CCOCC1 (stereo in doubt; 79) | 1 µg/mL (≈ 1.61 µM) | 1 µg/mL (≈ 1.61 µM) | > 50 µg/mL |  | 1 µg/mL (≈ 1.61 µM) | > 50 µg/mL |  | 16 µg/mL (≈ 25.7 µM) | > 50 µg/mL | 1 µg/mL (≈ 1.61 µM) | 25 µg/mL (≈ 40.2 µM) | 13 µg/mL (≈ 20.9 µM) |
| COc1cccc(C(=N)Nc2cc(C(=O)Nc3cc(C(=O)Nc4cc(C(=O)NCCCN5CCOCC5)n(C)c4)n(C)c3)n(C)c2)c1 | > 64 µg/mL | > 64 µg/mL | > 50 µg/mL | > 50 µg/mL | > 64 µg/mL | > 50 µg/mL | > 50 µg/mL | > 64 µg/mL | > 50 µg/mL | > 64 µg/mL |  |  |
| COc1cccc(C(=N)Nc2cc(C(=O)Nc3cc(C(=O)Nc4cc(C(=O)NCCc5ccccn5)n(C)c4)n(C)c3)n(C)c2)c1 | > 64 µg/mL | > 64 µg/mL | > 50 µg/mL | > 50 µg/mL | > 64 µg/mL | > 50 µg/mL | 50 µg/mL (≈ 80.4 µM) | > 64 µg/mL | > 50 µg/mL | > 64 µg/mL |  |  |
| CN(C)CCCNC(=O)c1cc(NC(=O)c2cc(NC(=O)c3ccc(/C=C/c4ccncc4)cc3)cn2C)cn1C | 64 µg/mL (≈ 116 µM) | 16 µg/mL (≈ 28.9 µM) | > 50 µg/mL | 25 µg/mL (≈ 45.2 µM) | > 64 µg/mL | > 50 µg/mL | 50 µg/mL (≈ 90.3 µM) | 32 µg/mL (≈ 57.8 µM) | > 50 µg/mL | > 64 µg/mL |  |  |
| CC(C)c1sc(NC(=O)c2cc(NC(=O)c3cc(NC(=O)c4cccc(Cl)c4)cn3C)cn2C)nc1C(=O)NCCCN(C)C | 11 µg/mL (≈ 16.8 µM) | 11 µg/mL (≈ 16.8 µM) | > 50 µg/mL | 6 µg/mL (≈ 9.19 µM) | 0.5 µg/mL (≈ 0.765 µM) | > 50 µg/mL | 13 µg/mL (≈ 19.9 µM) | 11 µg/mL (≈ 16.8 µM) | > 50 µg/mL | 2 µg/mL (≈ 3.06 µM) |  |  |
| COc1cccc(/C=C/c2ccc(C(=O)Nc3cc(C(=O)Nc4nc(C(=O)NCCCN(C)C)c(CCC(C)C)s4)n(C)c3)cc2)c1 | 8 µg/mL (≈ 12.2 µM) | 8 µg/mL (≈ 12.2 µM) | > 50 µg/mL | > 50 µg/mL | 8 µg/mL (≈ 12.2 µM) | > 50 µg/mL | > 50 µg/mL | 8 µg/mL (≈ 12.2 µM) | > 50 µg/mL | 8 µg/mL (≈ 12.2 µM) |  |  |
| COc1cccc(/C=C/c2cccc(C(=O)Nc3cc(C(=O)Nc4cc(C(=O)NCCCN(C)C)n(C)c4)n(C)c3)c2)c1 |  |  | > 50 µg/mL | 25 µg/mL (≈ 42.9 µM) |  | > 50 µg/mL | 25 µg/mL (≈ 42.9 µM) |  | > 50 µg/mL |  |  |  |
| COc1cccc(C(=N)Nc2cc(C(=O)Nc3cc(C(=O)Nc4cn(CCCN(C)C)cn4)n(C)c3)n(C)c2)c1 |  |  | > 50 µg/mL | > 50 µg/mL |  | > 50 µg/mL | > 50 µg/mL |  | > 50 µg/mL |  |  |  |
| CC(=N)Nc1cc(C(=O)Nc2cc(C(=O)Nc3cc(C(=O)NCCN4CCOCC4)n(C)c3)n(C)c2)n(C)c1 |  |  | > 50 µg/mL | > 50 µg/mL |  | > 50 µg/mL | 50 µg/mL (≈ 93 µM) |  | 50 µg/mL (≈ 93 µM) |  |  |  |
| COc1cccc(C(=N)Nc2cc(C(=O)Nc3cc(C(=O)Nc4cc(C(=O)NCCCN(C)C)n(C)c4)n(C)c3)n(C)c2)c1 |  |  | > 50 µg/mL | > 50 µg/mL |  | > 50 µg/mL | 25 µg/mL (≈ 41.5 µM) |  | 25 µg/mL (≈ 41.5 µM) |  |  |  |
| COc1cccc(C(=N)Nc2cc(C(=O)Nc3cc(C(=O)Nc4cc(C(=O)NCCN5CCOCC5)n(C)c4)n(C)c3)n(C)c2)c1 |  |  | > 50 µg/mL | > 50 µg/mL |  | > 50 µg/mL | > 50 µg/mL |  | > 50 µg/mL |  |  |  |
| Cn1cc(NC(=O)c2cc(NC(=O)c3ccc(/C=C/c4ccc5ccccc5c4)cc3)cn2C)cc1C(=O)NCCN1CCOCC1 |  |  | > 50 µg/mL | > 50 µg/mL |  | > 50 µg/mL | 25 µg/mL (≈ 39.6 µM) |  | > 50 µg/mL |  |  |  |
| CC(=N)Nc1cc(C(=O)Nc2cc(C(=O)Nc3cc(C(=O)NCCCN(C)C)n(C)c3)n(C)c2)n(C)c1 |  |  | > 50 µg/mL | 50 µg/mL (≈ 98.1 µM) |  | > 50 µg/mL | 13 µg/mL (≈ 25.5 µM) |  | 50 µg/mL (≈ 98.1 µM) |  |  |  |
| CN(C)CCCNC(=O)c1cc(NC(=O)c2cc(NC(=O)c3cc(/C=C/c4ccc5ccccc5n4)cn3C)cn2C)cn1C |  |  | 25 µg/mL (≈ 41.2 µM) | > 50 µg/mL |  | > 50 µg/mL | > 50 µg/mL |  | 50 µg/mL (≈ 82.4 µM) |  |  |  |
| Cn1cc(NC(=O)c2cc(NC(=O)c3ccc(/C=C/c4ccc5ccccc5n4)cc3)cn2C)cc1C(=O)NCCN1CCOCC1 |  |  | > 50 µg/mL | > 50 µg/mL |  | > 50 µg/mL | 50 µg/mL (≈ 79.1 µM) |  | > 50 µg/mL |  |  |  |
| CC(C)n1cc(NC(=O)c2cc(NC(=O)c3ccc(Cl)c(Cl)n3)cn2C)cc1C(=O)Nc1cc(C(=O)NCCCN(C)C)n(C)c1 |  |  | > 50 µg/mL | 50 µg/mL (≈ 74.6 µM) |  | > 50 µg/mL | 6 µg/mL (≈ 8.95 µM) |  | 50 µg/mL (≈ 74.6 µM) |  |  |  |
